KCNK9 inh = KCNK9 potassium channel inhibitors, primary screen, HEK293 cells, thallium flux. 310,000 tested, 1.2% active. FluxOR thallium flux fluorescence; hits give low values. B-score at 10 µM;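 active means ratio B-score over 3 SD below the library mean, with starting fluorescence within 5 SD of its mean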;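 further: negative B-score means less thallium flux so channel inhibition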
hERG protect = hERG rescue from dofetilide block, primary screen, cell-based, CHO-hERG, FluxOR thallium flux, dofetilide IC70; Voltage-gated inwardly rectifying potassium channel KCNH2 (Homo sapiens), Q12809; dofetilide IC70 present; activation (rescue from dofetilide block), less the hit threshold, % at 10 µM; 310,000 tested, 0.51% active; AID 1511, 2009;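 active means activation above the mean of controls blocked by dofetilide plus 5 SD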;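 further: thallium influx through hERG after potassium depolarization seen as dye fluorescence rise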
KCNQ1 block = inhibitors of human KCNQ1 channel, primary screen, cell-based, thallium flux, high-throughput; Potassium voltage-gated channel subfamily KQT member 1 (Homo sapiens), P51787; CHO-K1 KCNQ1, FluxOR thallium flux fluorescence; hits give high values; B-score at 10 µM; 310,000 tested, 1.3% active; AID 2642, 2010;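 active means compounds whose thallium flux B-score, printed positive for inhibition, exceeds three library SD while starting fluorescence stays within three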;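 further: channel opened by potassium depolarization with thallium stimulus after 20 min compound exposure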
KCNK3 inh = human KCNK3 channel inhibitors, primary screen, CHO cells, FluxOR thallium flux, B-score. Potassium channel subfamily K member 3 (Homo sapiens), O14649. FluxOR fluorescence; hits give low values. B-score at 10 µM. 340,000 tested, 0.84% active;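 active means B-score under library mean minus 4 SD, starting fluorescence ratio at most library mean plus 5 SD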;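 further: more negative B-score means stronger inhibition of thallium flux through KCNK3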
Kir21 block = inhibitors of mouse Kir2.1 inward-rectifier potassium channel; Inward rectifier potassium channel 2 (Mus musculus), P35561; HEK293-Kir2.1, FluxOR thallium flux fluorescence; hits give low values; B-score at 10 µM; 310,000 tested, 0.85% active;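 active means fluorescence ratio B-score at or below minus 3 SD of library scores, with starting-brightness B-score within 2 SD, cut at about -4.2 in these data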;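 further: channel flux triggered by added potassium and thallium sulfate stimulus; B-score of peak minus minimum fluorescence over baseline after thallium stimulus; more negative B-score means stronger Kir2.1 block with less thallium influx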
Target sequence (P35561 whole entry, looked up): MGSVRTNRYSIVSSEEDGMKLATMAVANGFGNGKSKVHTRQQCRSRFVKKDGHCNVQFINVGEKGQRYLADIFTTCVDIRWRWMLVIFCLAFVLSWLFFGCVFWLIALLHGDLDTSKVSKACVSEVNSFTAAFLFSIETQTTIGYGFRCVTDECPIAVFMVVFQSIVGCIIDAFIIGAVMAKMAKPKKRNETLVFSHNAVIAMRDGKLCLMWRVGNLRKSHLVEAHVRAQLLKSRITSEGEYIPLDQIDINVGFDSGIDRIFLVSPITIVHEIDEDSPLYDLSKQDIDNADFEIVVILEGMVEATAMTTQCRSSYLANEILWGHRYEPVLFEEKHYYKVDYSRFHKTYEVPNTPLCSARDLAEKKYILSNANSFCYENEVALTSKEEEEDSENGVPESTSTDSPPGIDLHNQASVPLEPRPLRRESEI
KCNQ1 act = potentiators or activators of KCNQ1 channel, primary screen, cell-based, thallium flux, high-throughput. B-score at 10 µM. 310,000 tested, 0.35% active. CHO-K1 KCNQ1, thallium flux FluxOR fluorescence; hits give high values. AID 2648, 2010;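 active means fluorescence ratio B-score, a plate-corrected score, at least three library SD, with initial intensity B-score within 5 SD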
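System: Stable KCNQ1 CHO-K1 line | Incubation: 90 min dye loading and 20 min compound exposure, both at room temperature | Measure: Ratio B score | Medium: Assay buffer for compound exposure, DMSO matched across wells | Compound dosing: Single-concentration screen | Probe or stimulus: K+/Tl+ depolarizing stimulus | Measured by: Kinetic FluxOR fluorescence, 10 s baseline plus 110 s post-stimulus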
KCNQ1 block val = KCNQ1 potassium channel inhibitors, confirmation, cell-based, Tl flux, duplicate; inhibition, % at 10 µM; 1,600 tested, 93% active; shares compounds with KCNQ1 block; KCNQ1 cell line, FluxOR thallium flux fluorescence;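 active means primary screen active, with duplicate mean exceeding buffer control mean plus 3 SD of buffer wells, cut at about 28% in these data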;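 further: 0% = buffer control ratio and 100% = XE991 inhibitor control ratio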
CHO Tl flux = thallium flux effects in parental CHO cells, counter-screen for KCNQ1 inhibitor project, cell-based, Tl flux | shares compounds with KCNQ1 block | parental CHO-K1, FluxOR thallium flux fluorescence ratio; hits give low values; zero means no signal rise above baseline | fluorescence ratio (Tl flux) at 10 µM | 1,600 tested, 21% active | AID 588366, 2011;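 active means mean of duplicate thallium-flux fluorescence ratios in parental host cells more than 5 SD below the buffer control mean, cut at about 0.38 in these data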;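 further: ratio is peak minus minimum fluorescence divided by baseline fluorescence; actives read low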
KCNQ1 ephys val = KCNQ1 channel inhibitors, confirmation, orthogonal assay, cell-based, automated electrophysiology; KCNQ1-CHO cells, automated patch clamp current; shares compounds with KCNQ1 block; 490 tested, 20% active; calls only at 10 µM;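 active means KCNQ1 current drop exceeding 3 SD of negative control wells, seen in both duplicate runs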;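 further: steady state current during a 2 s step from -80 to +40 mV; negative values mean current inhibition and positive values mean potentiation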
KCNQ2 inh = KCNQ2 channel inhibition, selectivity assay for KCNQ1 inhibitor project, cell-based. shares compounds with KCNQ1 block. KCNQ2 cells, FluxOR thallium flux fluorescence. inhibition, % at 10 µM. 1,600 tested, 71% active. AID 651746, 2012;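 active means mean percent inhibition of the KCNQ2 thallium signal more than 5 SD above the buffer-only control wells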;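 further: KCNQ2 expressed in CHO cells; 0% = buffer control wells and 100% = XE-991 inhibitor control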
KCNQ1-KCNE1 inh = KCNQ1/KCNE1 channel inhibition, selectivity assay for KCNQ1 inhibitor project, CHO-K1 cells, thallium flux, FluxOR; AID 652147, 2013; 1,600 tested, 77% active; FluxOR thallium flux fluorescence; shares compounds with KCNQ1 block; inhibition, % at 10 µM;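 active means mean percent inhibition of duplicate wells above the buffer-only control mean plus 3 SD of those controls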;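 further: 0% = buffer only wells and 100% = XE-991 inhibitor control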
Starred values were filed as active, the others as inactive; i = inactive; . = not tested or not shown; + = active, no number. Most compounds without a hit are left out; they make up all but 3.8% or so of the library.

SMILES	KCNK9 inh	hERG protect	KCNQ1 block	KCNK3 inh	Kir21 block	KCNQ1 act	KCNQ1 block val	CHO Tl flux	KCNQ2 inh	KCNQ1-KCNE1 inh	others
O=C1COc2ccc(C(=O)NCc3ccc4c(c3)OCO4)cc2N1	i	-11	7*	i	1.3	i	104*	0.48	86%*	112%*	KCNQ1 ephys val=+
CCn1c(=O)c(CCC(=O)NCCN2CCOCC2)c(C)c2c(C)nn(-c3cccc(C)c3)c21	i	-8	i	i	-0.48	i	.	.	.	.
COc1ccc(NS(=O)(=O)c2ccc(-c3cnc(C4CC4)o3)cc2)cc1OC	i	-14	8*	i	-0.62	i	86*	0.47	83%*	i
O=S(=O)(NCc1ccccc1)c1ccc(Br)s1	i	-4	i	i	-2	i	.	.	.	.
COc1cc(OC)cc(C(=O)Nc2ccc(-c3nc4ccccc4o3)cc2)c1	i	-7	10*	i	0.03	i	130*	0.4	89%*	69%*	KCNQ1 ephys val=i
Nc1nc(SCC(=O)NC2CCCC2)[nH]c(=O)c1NC(=O)c1cccs1	i	-11	i	i	-0.1	i	.	.	.	.
O=C(Nc1cccc(Cl)c1)Nc1ccc(Br)cc1F	i	-13	9*	i	-0.1	i	52*	0.55	i	i
O=[N+]([O-])c1ccccc1S(=O)(=O)N(CC1CO1)c1ccccc1 (stereo not given)	i	-8	i	i	-3.9	i	.	.	.	.
N#CC(c1ccccc1)(c1ncc(C(F)(F)F)cc1Cl)N1CCOCC1 (stereo not given)	i	-11	6*	i	0.03	i	74*	0.47	99%*	84%*
O=C(Nc1ccccc1)Nc1cc(Cl)cc(Cl)c1	i	-14	10*	i	0.34	i	28*	0.52	78%*	i
O=C(Nc1nc2cc3c(cc2s1)OCO3)c1ccco1	i	-7	i	i	0.13	i	.	.	.	.
CSc1nc2nc(C)c(C/C=C/c3ccccc3)c(=O)n2[nH]1	i	-7	i	i	-0.06	i	.	.	.	.
Cc1ccccc1C(=O)N1CCN(C(c2ccccc2)c2ccccc2)CC1	i	-9	i	i	0	i	.	.	.	.
Cc1ccc(C)c(S(=O)(=O)NCCCc2ccccc2)c1	i	-8	7*	i	-0.39	i	98*	0.49	i	i	KCNQ1 ephys val=i
CC(Oc1cccc(Cl)c1)C(=O)Nc1cc(S(=O)(=O)N2CCCCC2)ccc1N1CCOCC1 (stereo not given)	i	-13	9*	i	2.1	i	69*	0.39	94%*	95%*
Cn1ncc2c(N3CCN(c4ccc(Cl)c(Cl)c4)CC3)ncnc21	i	-16	10*	i	0.15	i	103*	0.48	i	61%*	KCNQ1 ephys val=i
COc1ccc(OC)c(Nc2nc(-c3sc(C)nc3C)cs2)c1	i	-22	i	i	1.1	i	.	.	.	.
CCOC(=O)c1ccccc1NC(=O)CSc1nc2[nH]ncc2c(=O)[nH]1	i	-15	i	i	-1.2	i	.	.	.	.
CC1COC(=O)C(NNc2ccc(Cl)c(Cl)c2)=N1 (stereo not given)	i	-4	i	i	-0.11	i	.	.	.	.
Brc1ccc(COc2ncnc3ccccc23)cc1	i	-9	9*	i	0.68	i	0	0.44	68%*	42%*
CN(CC(=O)Nc1cccc(F)c1)C(=O)c1cn(-c2ccccc2)nc1-c1ccccc1	i	-19	8*	i	0.81	i	74*	0.42	74%*	93%*
CC1(C)CC(=O)C(=C2SCCCS2)C(=O)C1	i	-7	i	i	-2.3	i	.	.	.	.
O=C(Nc1nc(-c2ccccc2)cs1)C1CCCCN1S(=O)(=O)c1ccc(Cl)cc1 (stereo not given)	i	-14	10*	i	-1.2	i	90*	0.46	93%*	131%*	KCNQ1 ephys val=i
COc1ccc2noc3c2c1C(=O)c1ccccc1-3	i	-50	23*	i	-16	i	+	0.0045*	i	i
Cc1ccc(-n2c(-c3ccc(Br)cc3)c[n+]3c2CCc2ccc4cccnc4c2-3)cc1	i	-43	19*	-11*	-14*	i	136*	0.32*	120%*	184%*
O=C1C=C(c2ccc3ncccc3c2)C[C@@H](c2ccc(Cl)cc2)C1	.	.	.	i	.	.	.	.	.	.
COC(=O)c1cccc(NC(=O)Nc2ccc(Cl)cc2)c1	i	-8	7*	i	0.5	i	44*	0.55	i	i
CC(c1ccncc1)C(C)c1ccncc1 (stereo not given)	i	-3	i	i	-0.95	i	.	.	.	.
CCCn1c(=N)n(CC(O)c2ccco2)c2ccccc21 (stereo not given)	i	1	i	i	-0.17	i	.	.	.	.

Source: PubChem
